MEKK2 mut-MEK5: MEK5 binding signal on mutant MEKK2 PB1, primary screen, biochemical, multiplex bead flow cytometry, Alexa488-MEK5; AID 1530, 2009; Alexa488-MEK5 binding to MEKK2 mutant; 290,000 compounds, 0.35% hits; percent response, % at 10 µM; in the data active = percent response above about 24%, passing the limit was not always enough
MEKK3 PB1 HTS: modulators of MEKK3-MEK5 PB1 binding, primary screen, biochemical, wildtype MEKK3, multiplex bead flow cytometry, Alexa488-MEK5; AID 1529, 2009; 290,000 compounds, 1.4% hits; bead-based flow cytometry, Alexa488-MEK5 binding to MEKK3; actives lie on both sides; 0 = blocked by unlabeled MEK5, 100 = vehicle; Mitogen-activated protein kinase kinase kinase 3 (Homo sapiens), Q99759; binding response (% of control), % at 10 µM;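 active = binding response more than 3 SD above or below the average of its plate-row segment, actives on both sides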;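 note: Alexa488 bead fluorescence after subtracting the streptavidin-only scavenger bead signal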
MEKK2wt PB1 HTS: modulators of MEK5 binding to wildtype MEKK2, primary screen, biochemical, multiplex bead flow cytometry, Alexa488-MEK5 | 290,000 compounds, 1.1% hits | AID 1531, 2009 | binding response (% of control), % at 10 µM | Alexa488-MEK5 binding to MEKK2 WT; actives lie on both sides; in the data active = binding response below about 67% or above about 130%
Arrestin-AP2 inh: inhibitors of beta-arrestin/AP2 binding, primary screen, biochemical, GPCR trafficking, flow cytometry | FITC-arrestin peptide / GST-AP2 beads; AP2 beta2 appendage carries R879A mutation | 340,000 compounds, 0.31% hits | inhibition, % at 10 µM | AID 504490, 2011;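 active = inhibition above a set limit, near 3 SD of compounds lacking own fluorescence, cut at about 54% in these data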;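 note: plate controls were DMSO wells for no effect and 5 µM unlabelled arrestin peptide for full effect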
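System: GST-tagged AP2 beta2-adaptin appendage (R879A) on 4 µm glutathione beads / Reagent: FITC-arrestin peptide, 50 nM / Detection: HyperCyt-sampled flow cytometry, FL1 channel, ex 488/em 535 nm / Timing: 12 min plus 1 h, RT / Buffer or medium: PBS plus Tween 20 (0.05%) and BSA (0.1%)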
Arr AP2 CP1: inhibitors of arrestin peptide binding to AP2, confirmation, biochemical, cherry pick 1, flow cytometry beads | inhibition, % at 10 µM | shares compounds with Arrestin-AP2 inh | GST-AP2 beads, FITC arrestin peptide binding; GST-fused beta2-adaptin appendage, R879A mutant | 1,300 compounds, 2% hits;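 active = inhibition above a set limit, roughly 3 SD of non-fluorescent compound noise, cut at about 38% in these data; inactive = inhibition at or below that limit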;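 note: loss of bead fluorescence from 50 nM FITC arrestin peptide bound to appendage; 0% = negative control wells and 100% = excess unlabelled arrestin peptide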
GST-FITC bead: GST-fluorescein capture on glutathione beads, confirmation, artefact control for arrestin-AP2 inhibitor project, biochemical, cherry pick 1, flow cytometry | shares compounds with Arrestin-AP2 inh | GST-fluorescein binding to GSH beads, fluorescence, counter-screen | inhibition, % at 10 µM | 1,300 compounds, 2% hits | AID 588338, 2011;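 active = inhibition above 50%, about 3 SD of the inhibition seen with non-fluorescent compounds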;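 note: fluorescein maleimide labelled GST captured on 4 micron glutathione beads; higher means more loss of bead fluorescence from quenching or blocked binding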
Numbers without * were called inactive; · = no result given. In the library only some 2.3% were active in any assay of this set; here they are far more common.

SMILES | MEKK2 mut-MEK5 | MEKK3 PB1 HTS | MEKK2wt PB1 HTS | Arrestin-AP2 inh | Arr AP2 CP1 | GST-FITC bead
COc1cccc(CNc2ccc3[nH]c(=O)[nH]c3c2)c1OCc1ccc(F)cc1 | 5.0 | 105.0 | 106.0 | 55.4* | 17.7 | 13.3
CC(=O)c1ccc(OCCCC(=O)Nc2ccc3c(c2)OCCO3)cc1 | · | · | · | -2.3 | -2.8 | -3.0
O=C(NCCc1cccc(F)c1)C1CCC(=O)N(CCCc2ccccc2)C1 (configuration not stated) | 6.0 | 105.0 | 110.0 | 61.8* | -4.9 | -11.3
CN(C(=O)COC(=O)C1CSC2(C)CCC(=O)N12)c1ccccc1 (configuration not stated) | · | · | · | 22.4 | 9.5 | 1.8
O=S(=O)(NCCOc1ccccc1F)c1cccc(Br)c1 | · | · | · | 14.5 | · | ·
COc1ccc(Nc2ncccc2C(=O)NCc2ccccc2)cc1 | 4.0 | 102.0 | 106.0 | 58.4* | 0.0 | -1.1
O=C(CSc1ccc(Cl)cc1)N1CCN(c2ccc([N+](=O)[O-])cc2Cl)CC1 | 0.0 | 98.0 | 95.0 | 19.3 | · | ·
COc1ccccc1NS(=O)(=O)c1cc(NC(=O)CCc2nc3ccccc3c(=O)[nH]2)ccc1C | · | · | · | -3.3 | · | ·
O=C(CNc1cccc(S(=O)(=O)N2CCOCC2)c1)N1CCc2ccccc21 | 17.0 | 107.0 | 108.0 | -8.0 | · | ·
COc1cccc(C(=O)Nc2cc3c(cc2N2CCCC2)n(C)c(=O)n3C)c1 | -5.0 | 96.0 | 93.0 | 11.8 | 1.0 | -11.5
C#CCOCCOCCOCCNc1nc(N2CCN(C(=O)[C@H](CCC(=O)O)n3cc(C(N)CC(C)C)nn3)CC2)nc(N2CCN(C(=O)[C@H](Cc3cc4ccccc4[nH]3)n3cc(C(N)CC(C)C)nn3)CC2)n1 (some centres not stated) | 8.0 | 98.0 | 107.0 | -1.3 | · | ·
COc1cc(C)ccc1OCC(=O)Nc1ccc2c(c1)OCO2 | · | · | · | -5.7 | 3.3 | -4.7
N#Cc1ccccc1OCC(=O)OCC(=O)NCc1ccc2c(c1)OCO2 | · | · | · | 54.9* | 4.8 | -5.1
Cc1ccc2nc3c(c(C(=O)OCC(=O)NC4CCS(=O)(=O)C4)c2c1)CCCC3 (configuration not stated) | -7.0 | 98.0 | 90.0 | 57.0* | 1.7 | -3.4
COc1ccc(NC(=O)c2ccco2)cc1NC(=O)c1ccccc1[N+](=O)[O-] | 4.0 | 100.0 | 101.0 | 55.4* | 2.9 | 3.3
Cc1nnc(SC(C)C#N)n1-c1ccccc1 (configuration not stated) | -6.0 | 92.0 | 91.0 | -4.7 | · | ·
CC(C)Cn1c(N)c(C(=O)COC(=O)c2ccncc2)c(=O)n(C)c1=O | 6.0 | 104.0 | 106.0 | -6.0 | -6.8 | -3.5
COc1ccc(NC(=O)CSc2nnnn2C)c([N+](=O)[O-])c1 | -8.0 | 91.0 | 91.0 | -10.4 | · | ·
O=C1C[C@H](NC(=O)OCc2ccccc2)CO1 | · | · | · | 11.5 | · | ·
COc1ccc(C2=NOC(Cn3nc(-c4ccccc4C)cc3C(=O)O)C2)cc1 (configuration not stated) | · | · | · | 7.5 | · | ·
COc1ccc(C)cc1NC(=O)Nc1cnccn1 | 4.0 | 104.0 | 106.0 | -9.3 | 2.5 | 0.4
COc1cc(OC)cc(C(=O)N[C@H](C(=O)Nc2nc(-c3cc(OC)ccc3OC)cs2)C(C)C)c1 | -1.0 | 102.0 | 99.0 | 58.3* | -15.2 | 15.4
O=C(NCc1cccc(Cl)c1)C1CCC(=O)N(CCN2CCOCC2)C1 (configuration not stated) | 7.0 | 105.0 | 105.0 | 9.7 | · | ·
Cc1cccc2sc(NC(=O)c3ccc(NS(=O)(=O)c4cccs4)cc3)nc12 | -2.0 | 103.0 | 107.0 | 21.6 | · | ·
COc1ccc(CC(NC(C)=O)C(=O)NC2CCN(c3nc(C)cc(C)c3C#N)CC2)cc1 (configuration not stated) | 0.0 | 91.0 | 93.0 | 54.5* | 0.0 | -1.4
SMILES | MEKK2 mut-MEK5 | MEKK3 PB1 HTS | MEKK2wt PB1 HTS | Arrestin-AP2 inh | Arr AP2 CP1 | GST-FITC bead
O=C(NCC1CCCO1)C1CCCN1C(=O)NC1CCCCC1 (configuration not stated) | -3.0 | 99.0 | 98.0 | 15.4 | · | ·
CC(C)Cn1c(N)c(C(=O)COC(=O)c2ccc(Br)cc2)c(=O)n(C)c1=O | · | · | · | 4.3 | 1.5 | 1.1
COc1ccc(C(=O)NNC(=O)CCCCC(=O)NNC(=O)c2ccc(OC)cc2)cc1 | -1.0 | 103.0 | 99.0 | 62.3* | 1.2 | -2.5
COc1ccc(/C=C/C(=O)c2ccccc2)cc1COc1ccccc1F | -10.0 | 93.0 | 94.0 | 56.1* | 17.1 | -6.9
COc1cc2cc(CCCOC(=O)CCCC(=O)O)oc(=O)c2cc1OC | · | · | · | 27.6 | · | ·
COc1ccc(S(=O)(=O)N(C)C[C@H]2Oc3ccc(NS(=O)(=O)c4cn(C)cn4)cc3C(=O)N([C@H](C)CO)C[C@@H]2C)cc1 | · | · | · | 73.0* | 0.2 | -3.4
COc1ccc(C(=O)CC(=O)C(=O)NCCc2cccc(C)c2)cc1 | -1.0 | 99.0 | 102.0 | 2.0 | · | ·
CCOc1ccc(C(=O)NC(=S)Nc2ccc(NC(=O)c3ccco3)c(C)c2)cc1[N+](=O)[O-] | 27.0 | 108.0 | 117.0 | 99.6* | 0.7 | -1.8
COc1ccc2c3c(cccc13)N(C)N=C2C | · | · | · | 61.6* | 32.7 | 11.4
Cc1cc(C)cc(N(CC(=O)NC2CCCCC2)C(=O)CCCC(=O)Nc2ccccn2)c1 | 7.0 | 104.0 | 104.0 | 0.4 | · | ·
CCCCNC(C(=O)Nc1ccc(Cl)c([N+](=O)[O-])c1)c1ccccc1 (configuration not stated) | 2.0 | 108.0 | 106.0 | 1.3 | · | ·
COc1cc(/C=N/NC(=O)COc2ccccc2[N+](=O)[O-])ccc1OC(=O)c1ccco1 | 0.0 | 92.0 | 93.0 | -5.6 | · | ·
Cn1c(N)c(C(=O)COC(=O)c2cncc(Br)c2)c(=O)n(C)c1=O | -18.0 | 87.0 | 82.0 | 60.8* | -8.8 | 5.9
CC12CCC(=O)N1C(C(=O)OCC(=O)Nc1ccc(C(F)(F)F)cc1)CS2 (configuration not stated) | · | · | · | 10.0 | -4.5 | -5.8
CCOC(=O)c1c(C)oc(NC(=O)CCl)c1C(=O)OCC | 0.0 | 94.0 | 94.0 | -11.5 | · | ·
O=S(=O)(NCCOc1ccccc1F)c1ccc(Cl)cc1F | · | · | · | 59.6* | -2.9 | -9.9
Nc1nc(SCC(=O)Nc2cc(Cl)c(Cl)cc2Cl)n[nH]1 | · | · | · | 15.0 | · | ·
COC(=O)c1nc(-c2ccc(C)cc2)oc1N(C)C | -4.0 | 93.0 | 95.0 | 58.6* | 9.6 | 11.3
COc1cc(/C=C(\C#N)c2nc3ccccc3[nH]2)ccc1OC(=O)c1ccco1 | 4.0 | 102.0 | 107.0 | 96.8* | 12.5 | -4.7
CCCNCc1cc(Br)ccc1OCC(=O)NCCc1ccccc1 | -1.0 | 111.0 | 101.0 | 4.1 | · | ·
